Data reported in ChEMBL document CHEMBL1146679, “Synthesis and biological evaluation of pyrrolo[2,1-c][1,4]benzodiazepine (PBD) C8 cyclic amine conjugates” (2004).

Legend:
A2780 [1] = experiment: Concentration required to inhibit A2780 cell growth when compared with control after incubation for 96 hr at 37 C; format: functional, cell-based; conditions: Homo sapiens
Summary of the method: (§1)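 Human ovarian tumour lines (SKOV-3, A2780, A2780cisR, CH1, CH1cisR) exposed to agent for 96 h at 37 °C; growth compared with PBD-free controls; IC50 taken as concentration giving 50% growth inhibition.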

CH1 [2] = experiment: Concentration required to inhibit CH1 tumor cell growth when compared with control after incubation for 96 hr at 37 C; format: functional, cell-based; conditions: Homo sapiens; summary of the method: as §1
Nucleic Acid [3] = experiment: In vitro induced thermal stabilization of duplex DNA melting after incubation with the compound (20 uM) at 37 C for 18 h; format: functional; conditions: Bos taurus
Summary of the method: (§2)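 Duplex calf thymus DNA (100 µM in DNAp) mixed with ligand (20 µM), 5:1 molar ratio, in 10 mM NaH2PO4/Na2HPO4 + 1 mM Na2EDTA, pH 7.00 ± 0.01; held at 37 °C for 0, 4 or 18 h before thermal melting; ΔTm relative to DNA alone, ±0.1 °C, at least 3 determinations.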

SK-OV-3 = experiment: Concentration required to inhibit SKOV-3 cell growth when compared with control after incubation for 96 hr at 37 C; format: functional, cell-based; conditions: Homo sapiens; summary of the method: as §1
Nucleic Acid [4] = experiment: In vitro induced thermal stabilization of duplex DNA melting after incubation with the compound (20 uM) at 37 C for 4 h; format: functional; conditions: Bos taurus; summary of the method: as §2
CH1 [5] = experiment: Concentration required to inhibit CH1cisR tumor cell growth when compared with control after incubation for 96 hr at 37 C; format: functional, cell-based; conditions: Homo sapiens; summary of the method: as §1
A2780 [6] = experiment: Concentration required to inhibit A2780cisR cell growth when compared with control after incubation for 96 h at 37 C; format: functional, cell-based; conditions: Homo sapiens; summary of the method: as §1
A2780 [7] = experiment: Resistance factor was determined as IC50 cisplatin-resistant/parent for human A2780 ovarian cell line; format: functional
Summary of the method: (§3)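 Resistance factor computed as IC50 in cisplatin-resistant line divided by IC50 in parent line, for the A2780/A2780cisR and CH1/CH1cisR pairs, from 96 h, 37 °C growth-inhibition assays against PBD-free controls.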

CH1 [8] = experiment: Resistance factor was determined as IC50 cisplatin-resistant/parent for human CH1cisR tumor ovarian cell line; format: functional; summary of the method: as §3
Nucleic Acid [9] = experiment: In vitro induced thermal stabilization of duplex DNA melting after incubation with the compound (20 uM) at 37 C for 0 h; format: functional; conditions: Bos taurus; summary of the method: as §2
[10] = Activity in NCI standard hollow fibre assay after subcutaneous administration; format: functional
[11] = Total activity in NCI standard hollow fibre assay; format: functional
[12] = Activity in NCI standard hollow fibre assay after intraperitoneal administration; format: functional
Nucleic Acid [13] = experiment: gIn vitro induced thermal stabilization of duplex DNA melting after incubation with the compound (20 uM) at 37 C for 0 h; format: functional; conditions: Bos taurus; summary of the method: as §2

## COc1cc2c(cc1OCCC(=O)N1CCc3ccccc31)N=C[C@@H]1CCCN1C2=O
A2780 [1]
  Concentration: 1.55 µM
CH1 [2]
  Concentration: 1.5 µM
Nucleic Acid [3]
  ΔTm: 1.2 °C
SK-OV-3
  Concentration: 5.8 µM
Nucleic Acid [4]
  ΔTm: 1 °C
CH1 [5]
  Concentration: 3 µM
A2780 [6]
  Concentration: 4.9 µM
A2780 [7]
  RF: 3.2
CH1 [8]
  RF: 2
Nucleic Acid [9]
  ΔTm: 0.7 °C

## COc1cc2c(cc1OCCC(=O)N1CCCCC1)N=C[C@@H]1CCCN1C2=O
A2780 [1]
  Concentration: 3.2 µM
CH1 [2]
  Concentration: 4.9 µM
Nucleic Acid [3]
  ΔTm: 1.2 °C
SK-OV-3
  Concentration: 23.5 µM
Nucleic Acid [4]
  ΔTm: 0.9 °C
CH1 [5]
  Concentration: 7.9 µM
A2780 [6]
  Concentration: 14.5 µM
A2780 [7]
  RF: 4.5
CH1 [8]
  RF: 1.6
Nucleic Acid [9]
  ΔTm: 0.8 °C

## COc1cc2c(cc1OCCC(=O)N1Cc3ccccc3C1)N=C[C@@H]1CCCN1C2=O
A2780 [1]
  Concentration: 0.23 µM
[10]
  Score: 2
CH1 [2]
  Concentration: 0.24 µM
[11]
  Score: 40
Nucleic Acid [3]
  ΔTm: 1.3 °C
SK-OV-3
  Concentration: 1.45 µM
Nucleic Acid [4]
  ΔTm: 1.1 °C
CH1 [5]
  Concentration: 0.42 µM
[12]
  Score: 40
A2780 [6]
  Concentration: 0.94 µM
A2780 [7]
  RF: 4
CH1 [8]
  RF: 2
Nucleic Acid [9]
  ΔTm: 1 °C

## COc1cc2c(cc1OCc1ccccc1)N=C[C@@H]1CCCN1C2=O
A2780 [1]
  Concentration: 0.17 µM
CH1 [2]
  Concentration: 0.145 µM
Nucleic Acid [3]
  ΔTm: 0.4 °C
SK-OV-3
  Concentration: 0.46 µM
Nucleic Acid [4]
  ΔTm: 0.4 °C
CH1 [5]
  Concentration: 0.145 µM
A2780 [6]
  Concentration: 0.48 µM
A2780 [7]
  RF: 2.8
CH1 [8]
  RF: 1
Nucleic Acid [9]
  ΔTm: 0.2 °C

## COc1cc2c(cc1OCCC(=O)N1CCCC1)N=C[C@@H]1CCCN1C2=O
A2780 [1]
  Concentration: 1.5 µM
CH1 [2]
  Concentration: 1.4 µM
Nucleic Acid [3]
  ΔTm: 1.2 °C
SK-OV-3
  Concentration: 5.4 µM
Nucleic Acid [4]
  ΔTm: 0.9 °C
CH1 [5]
  Concentration: 1.85 µM
Nucleic Acid [13]
  ΔTm: 0.5 °C
A2780 [6]
  Concentration: 4.3 µM
A2780 [7]
  RF: 2.9
CH1 [8]
  RF: 1.3

## COc1cc2c(cc1OC)C(=O)N1CCC[C@H]1C=N2
A2780 [1]
  Concentration: 0.064 µM
CH1 [2]
  Concentration: 0.082 µM
Nucleic Acid [3]
  ΔTm: 0.6 °C
SK-OV-3
  Concentration: 1.7 µM
Nucleic Acid [4]
  ΔTm: 0.4 °C
CH1 [5]
  Concentration: 0.11 µM
A2780 [6]
  Concentration: 0.155 µM
A2780 [7]
  RF: 2.4
CH1 [8]
  RF: 1.3
Nucleic Acid [9]
  ΔTm: 0.2 °C
